Hits are enriched below; roughly 2.1% of the tested compounds scored in any of these assays.
MC4R antag cAMP – MC4R antagonists of cAMP signaling, primary screen, cell-based, TR-FRET, antagonist arm of biased-ligand search | AID 540295, 2011 | MC4R-expressing cells, MTII-stimulated cAMP, LANCE TR-FRET | actives 0.48% (n = 360,000) | inhibition, % at 6.5 µM | Melanocortin receptor 4 (Homo sapiens), P32245;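 active means inhibition above its plate's cutoff, the mean of tested wells on that plate plus 3 SD, cut at about 29% in these data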;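 further: 0% = Melanotan II alone and 100% = Melanotan II plus saturating MCL0020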
Target sequence (P32245 whole entry, looked up): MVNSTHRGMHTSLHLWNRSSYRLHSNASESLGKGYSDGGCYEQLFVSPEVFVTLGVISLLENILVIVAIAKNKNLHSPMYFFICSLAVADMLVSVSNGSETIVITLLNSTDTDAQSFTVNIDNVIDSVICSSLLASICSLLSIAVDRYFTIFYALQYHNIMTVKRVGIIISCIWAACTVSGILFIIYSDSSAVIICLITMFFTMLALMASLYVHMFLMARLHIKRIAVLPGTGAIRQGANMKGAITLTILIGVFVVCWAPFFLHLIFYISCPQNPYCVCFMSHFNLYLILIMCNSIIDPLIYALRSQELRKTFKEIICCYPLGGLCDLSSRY
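Material: U2OS-MC4R stable cell line | Reagent: Melanotan II challenge after compound preincubation | Doses: One concentration, 6.5 µM nominal | Incubation: 30-min compound preincubation, 1-h Melanotan II challenge, 1-h detection, room temperature | Signal: TR-FRET cAMP assay | Replicates: One well per compound, no replicates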
CFTR F508del cor – F508del CFTR correction, initial screen, CFBE line, single point. CFBE cells, YFP halide quenching; stimulated with forskolin plus potentiator P3; % fluorescence drop versus neutral controls. activity (quench increase), % at 7.58 µM. actives 0.36% (n = 350,000);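 active means mean added fluorescence quench of at least 8% versus neutral control, with both replicates also reaching 8%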;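 further: cells transiently co-express mutant CFTR-F508del with the halide-sensitive YFP; corrector assay measuring rescue of mutant channel to the surface after 24 h compound exposure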
MC4R ag barr – MC4R agonists recruiting beta-arrestin, primary screen, cell-based, luminescence, agonist arm of biased-ligand search; Melanocortin receptor 4 (Homo sapiens), P32245; U2OS MC4R beta-arrestin complementation; percent of melanotan II response, DMSO zero; activation, % at 8.9 µM; actives 0.98% (n = 360,000); AID 540308, 2011;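 active means activation above a per-plate cutoff, the mean activation of sample wells on that plate plus 3 SD, cut at about 8% in these data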
SMARCA2 activ – SMARCA2 (BRM) function activators, primary screen, cell-based, luminescence, high throughput; MG213 cells, MMTV-luciferase reporter, dexamethasone, overnight; activation, % at 9.1 µM; actives 1% (n = 370,000); AID 652017, 2013; in the data active means activation above about 7.8%;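 further: 0% = vehicle wells and 100% = reference activator wells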
Starred values were filed as active, the others as inactive.

Screening N#Cc1cc(-c2ccccc2)nc(Oc2ccccc2)n1 returned MC4R antag cAMP 7, CFTR F508del cor 0, MC4R ag barr -2 and SMARCA2 activ 0.
Screening COc1cc(C(=O)N/N=C/c2ccc(OC(=O)c3ccccc3Cl)c(OC)c2)ccc1O returned MC4R antag cAMP 6 and MC4R ag barr 11*.
For C[C@H](CO)N1C[C@H](C)[C@@H](CN(C)C(=O)Nc2ccccc2)Oc2c(NC(=O)c3cnccn3)cccc2C1=O the results were CFTR F508del cor 0.
`COC(=O)[C@]12C[C@H](CC(=O)N3CCCCC3)C(=O)N(Cc3ccco3)C1=C[C@H](C(C)C)O[C@@H]2C1CC1` gave SMARCA2 activ 5.
For Cc1ccc(-n2c(=O)c3ccccc3n(CC(=O)NCc3ccco3)c2=O)cc1 the results were MC4R antag cAMP 1, CFTR F508del cor 1, MC4R ag barr -2 and SMARCA2 activ -1.
Screening O=C(O)CCSc1nnc(-c2cccnc2)n1-c1ccccc1 returned MC4R antag cAMP 3, CFTR F508del cor 0 and MC4R ag barr -1.
`COc1ccc(CCC(C)NCCc2ccc(Cl)cc2Cl)cc1` (configuration not stated) gave MC4R antag cAMP -4, CFTR F508del cor -4, MC4R ag barr 9.2* and SMARCA2 activ -1.
Cc1cc(Br)cc(/C=N/NC(=O)c2ccc3c(c2)OCO3)c1O was read as MC4R antag cAMP 4, CFTR F508del cor 9.3*, MC4R ag barr 6 and SMARCA2 activ -1.
Screening COc1cc(/C=C(/C#N)c2nc3ccccc3[nH]2)ccc1Oc1ncccc1[N+](=O)[O-] returned MC4R antag cAMP 8, MC4R ag barr 14* and SMARCA2 activ 1.
For COc1cccc(-c2ccc(CC[C@H]3O[C@H]4CC[C@H](CO)O[C@H]4C[C@@H]3NS(C)(=O)=O)cc2)c1 the results were CFTR F508del cor 0.
For C=CCOn1c(=O)c(-c2cc3ccccc3o2)[n+]([O-])c2ccccc21 the results were MC4R antag cAMP -13, MC4R ag barr 2 and SMARCA2 activ 7.9*.
Screening Oc1ccc(Cl)cc1C1=Nc2ccccc2N=C(c2ccco2)C1 returned MC4R antag cAMP 6, CFTR F508del cor -1, MC4R ag barr 9.0* and SMARCA2 activ -2.
For O=C(Nc1ccc(F)cc1)C1CCN(C(=O)c2ccc(F)cc2)CC1 the results were MC4R antag cAMP 3, CFTR F508del cor 14*, MC4R ag barr 0 and SMARCA2 activ -1.
Screening Cc1cc(Br)cc(Br)c1OCC(=O)NNC(=O)CCC(=O)NCc1ccccc1 returned MC4R antag cAMP 12, CFTR F508del cor 0, MC4R ag barr 1 and SMARCA2 activ -3.
O=C(CSc1nc2ccccc2n1S(=O)(=O)c1cccc([N+](=O)[O-])c1)NCCc1ccccc1 was read as MC4R antag cAMP 3, MC4R ag barr 9.4* and SMARCA2 activ -3.
For COc1ccc(Cl)cc1Nc1nc(-c2sc(NC(=O)C(C)(C)C)nc2C)cs1 the results were MC4R antag cAMP 6, CFTR F508del cor 8.7*, MC4R ag barr -1 and SMARCA2 activ 1.
For O=C(COC(=O)Cc1ccc(Br)cc1)NCc1ccccc1 the results were MC4R antag cAMP 13, CFTR F508del cor -1, MC4R ag barr 1 and SMARCA2 activ -3.
`NC(=O)c1ccsc1NC(=O)c1ccc(S(=O)(=O)N2CCCc3ccccc32)cc1` gave MC4R antag cAMP 6, CFTR F508del cor -2, MC4R ag barr 8.5* and SMARCA2 activ -4.
Screening Cc1ccc(S(=O)(=O)N(Cc2cc3ccccc3[nH]c2=O)c2cccc(C)c2)cc1 returned MC4R antag cAMP 6, CFTR F508del cor 14*, MC4R ag barr -1 and SMARCA2 activ -1.
For Cc1onc(-c2ccccc2Cl)c1C(=O)NC(=S)NCCc1ccccc1 the results were MC4R antag cAMP 6, MC4R ag barr -1 and SMARCA2 activ 8.6*.
`COc1ccc2c(c1)c(CC(=O)OCC(=O)O)c(C)n2C(=O)c1ccc(Cl)cc1` gave MC4R antag cAMP 12, CFTR F508del cor 8.5*, MC4R ag barr -1 and SMARCA2 activ 1.
COc1cc(/C=C/C(=O)OCC(=O)N2CCCc3ccccc32)ccc1O was read as MC4R antag cAMP 3, CFTR F508del cor -4, MC4R ag barr -1 and SMARCA2 activ 1.
For COc1ccc(CN(C)C[C@H]2Oc3ccc(NS(=O)(=O)c4c(C)noc4C)cc3CC(=O)N([C@H](C)CO)C[C@@H]2C)cc1 the results were CFTR F508del cor 0.

Compound activity as filed in PubChem.
